According to ChEMBL document CHEMBL5230161, “Exploring structural effects in a new class of NRF2 inhibitors” (RSC Med Chem, 2023):
≈ marks a conversion by molar mass, not a printed value. Calls of active or inactive are those of the source. No cut-off for these calls is given here.

What was measured:
[1] = target: T1, Nuclear factor erythroid 2-related factor 2 (Homo sapiens) (UniProt Q16236); assay: Activation of Nrf2 (unknown origin) assessed as cellular activity; design: concentration or dose not given beside the values; conditions: filed as activator
T1 sequence (whole entry): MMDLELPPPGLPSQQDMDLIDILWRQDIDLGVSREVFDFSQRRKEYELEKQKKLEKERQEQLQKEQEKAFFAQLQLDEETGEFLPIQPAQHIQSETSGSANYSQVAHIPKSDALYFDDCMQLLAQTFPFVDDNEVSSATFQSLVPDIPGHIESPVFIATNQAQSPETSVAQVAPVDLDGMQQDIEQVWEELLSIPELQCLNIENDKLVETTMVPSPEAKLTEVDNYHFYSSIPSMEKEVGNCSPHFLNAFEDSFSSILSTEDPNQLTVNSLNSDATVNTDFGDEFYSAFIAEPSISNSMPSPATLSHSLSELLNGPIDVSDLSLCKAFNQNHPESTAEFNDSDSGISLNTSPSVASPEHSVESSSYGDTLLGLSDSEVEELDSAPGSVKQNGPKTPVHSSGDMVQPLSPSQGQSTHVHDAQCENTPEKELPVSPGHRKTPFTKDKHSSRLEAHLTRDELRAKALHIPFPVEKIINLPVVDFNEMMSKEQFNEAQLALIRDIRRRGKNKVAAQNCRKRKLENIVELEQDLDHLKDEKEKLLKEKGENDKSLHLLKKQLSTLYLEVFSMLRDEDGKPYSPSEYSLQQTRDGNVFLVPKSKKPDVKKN

MCF7 [2] = assay: Inhibition of NRF2/ARE (unknown origin) transfected in human MCF7 cells assessed as cellular activity preincubated with compound for 1 hrs followed by tBHQ addition and measured after 24 hrs by steady-glo luciferase assay relative to control; format: cell-based; design: concentration or dose not given beside the values; conditions: time 25.0 hrs, dose or concentration not given here
[3] = Solubility of the compound in pH 7.4 PBS buffer; format: physicochemical
A549 [4] = assay: Induction of cell cycle arrest in human A549 cells assessed as accumulation of cells at G2/M phase at 10 uM incubated for 24 hrs by PI staining based flow cytometric analysis; format: functional
Summary of the method: (§1)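 A549 or H460 cells synchronized in low-serum medium 12 h, then inhibitor 24 h; propidium iodide staining, flow cytometry, univariate cell-cycle model (Watson pragmatic, G0/1 and G2/M peak constraints); % of total cells as mean ± SE, n = 2-3 independent experiments.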

A549 [5] = assay: Inhibition of cell migration in human A549 cells at 10 uM incubated for 24 hrs by DAPI staining based transwell migration assay relative to control; format: functional
Summary of the method: (§2)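 Transwell migration of A549 cells seeded in serum-free medium with DMSO vehicle or compound (1, 5, 10 μmol L⁻¹) in top chamber; bottom medium with compound and 5% FBS chemoattractant; 24 h, filters fixed, unmigrated cells removed, DAPI stain, 9 fields imaged per insert; two inserts per condition, n = 2-3; one- or two-way ANOVA vs vehicle.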

NCI-H460 [6] = assay: Induction of cell cycle arrest in human NCI-H460 cells assessed as accumulation of cells at G2/M phase at 10 uM incubated for 24 hrs by PI staining based flow cytometric analysis; format: functional; summary of the method: as §1
A549 [7] = assay: Antiproliferative activity against human A549 cells assessed as inhibition of cell growth incubated for 72 hrs by MTT assay; format: functional; design: scale not given: the % may be the effect or the level left
Summary of the method: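 A549 human lung cancer cells exposed to a single 5 μmol L⁻¹ dose for 72 h; viability read by MTT assay.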

NCI-H460 [8] = assay: Induction of cell cycle arrest in human NCI-H460 cells assessed as accumulation of cells at G2/M phase at 3 uM incubated for 24 hrs by PI staining based flow cytometric analysis; format: functional; summary of the method: as §1
[9] = target: T1, Nuclear factor erythroid 2-related factor 2 (Homo sapiens); assay: Inhibition of NRF2 signalling pathway in human A549 cells assessed as decrease in NQO1 mRNA level at 5 to 10 uM incubated for 24 hrs by RT-PCR analysis; format: cell-based; conditions: dose 5-10 µM
Summary of the method: (§3)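 A549 cells incubated with compound 24 h; NQO1, GCLC, AKR1C2, GCLM mRNA by RT-PCR, normalized to GAPDH and DMSO vehicle; representative of 3 independent experiments.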

A549 [10] = assay: Inhibition of cell migration in human A549 cells at 5 uM incubated for 24 hrs by DAPI staining based transwell migration assay relative to control; format: functional; summary of the method: as §2
[11] = target: T1, Nuclear factor erythroid 2-related factor 2 (Homo sapiens); assay: Inhibition of NRF2 signalling pathway in human A549 cells assessed as decrease in AKR1C2 mRNA level at 5 to 10 uM incubated for 24 hrs by RT-PCR analysis; format: cell-based; conditions: dose 5-10 µM; summary of the method: as §3
[12] = target: T1, Nuclear factor erythroid 2-related factor 2 (Homo sapiens); assay: Inhibition of NRF2 signalling pathway in human A549 cells assessed as decrease in GCLM mRNA level at 5 to 10 uM incubated for 24 hrs by RT-PCR analysis; format: cell-based; conditions: dose 5-10 µM; summary of the method: as §3
A549 [13] = assay: Antiproliferative activity against human A549 cells assessed as reduction in cell viability incubated for 72 hrs by MTT assay; format: functional, cell-based; conditions: A549, 72 h
A549 [14] = assay: Inhibition of cell migration in human A549 cells at 1 uM incubated for 24 hrs by DAPI staining based transwell migration assay; format: functional; summary of the method: as §2
NCI-H358 = assay: Antiproliferative activity against human NCI-H358 cells assessed as reduction in cell viability incubated for 72 hrs by MTT assay; format: functional, cell-based; conditions: NCI-H358, 72 h
[15] = target: T1, Nuclear factor erythroid 2-related factor 2 (Homo sapiens); assay: Inhibition of NRF2 signalling pathway in human A549 cells assessed as decrease in GCLC mRNA level at 5 to 10 uM incubated for 24 hrs by RT-PCR analysis; format: cell-based; conditions: dose 5-10 µM; summary of the method: as §3
A549 [16] = assay: Induction of cell cycle arrest in human A549 cells assessed as accumulation of cells at G2/M phase at 3 uM incubated for 24 hrs by PI staining based flow cytometric analysis; format: functional; summary of the method: as §1
MCF7 [17] = assay: Inhibition of NRF2/ARE (unknown origin) transfected in human MCF7 cells assessed as cellular activity measured before deprotection of compound preincubated with compound for 1 hrs followed by tBHQ addition and measured after 24 hrs by steady-glo luciferase assay relative to control; format: cell-based; conditions: time 25.0 hrs, dose or concentration not given here
[18] = target: T1, Nuclear factor erythroid 2-related factor 2 (Homo sapiens); assay: Activation of Nrf2 (unknown origin) assessed as cellular activity measured before deprotection of compound; conditions: filed as activator

Activity [1] | SMILES | inhibition (MCF7 [2]) | further results
-8.7% | Cc1cc(C)cc(Nc2ncc(-c3cccnc3)cc2C#N)c1 |  | 
 | Cc1cc(C)cc(Nc2nc(C)c(-c3ccccc3)cc2C#N)c1 | 54.6% | solubility [3]: 3 µM (≈ 0.94 µg/mL); Activity (A549 [4]): Active; inhibition at 10 µM (A549 [5]): 65%; Activity (NCI-H460 [6]): Active; Activity (A549 [7]): 9.8%
 | Cc1ccnc(Nc2ncc(-c3ccccc3)cc2C#N)c1 | 46.7% | Activity (NCI-H460 [8]): Active; inhibition [9]: Active; solubility [3]: 209 µM (≈ 59.8 µg/mL); inhibition at 5 µM (A549 [10]): 72%; inhibition [11]: Active; inhibition [12]: Active; IC50 (A549 [13]): 610 nM; inhibition (A549 [14]): inactive; IC50 (NCI-H358): 580 nM; inhibition at 10 µM (A549 [5]): 79%; Activity (A549 [7]): 59.8%; inhibition [15]: Active; Activity (A549 [16]): Active
 | Cc1cc(C)cc(Nc2nc(C)ccc2C#N)c1 | 6.1% | 
-23.3% | COc1cc(OC)cc(-c2cnc(Nc3cc(C)cc(C)c3)c(C#N)c2)c1 |  | 
 | N#Cc1c(-c2ccccc2)ccnc1Nc1cc(Br)ccn1 | 7.5% | 
 | N#Cc1cc(-c2ccccc2)cnc1Nc1cc(C(F)(F)F)ccn1 | 55.3% | 
 | CC(=O)N(c1cc(C)cc(C)c1)c1nc(C)c(-c2ccccc2)cc1C#N | 12.5% | 
 | Cc1cc(C)nc(Nc2ncc(-c3ccccc3)cc2C#N)c1 | 20% | 
 | Cc1nc(Nc2cccc(C(C)O)c2)c(C#N)cc1-c1ccccc1 (stereo not drawn) | 5.2% | inhibition (MCF7 [17]): 26%
 | Cc1cc(C)cc(Nc2ncc(-c3cccc(O[Si](C)(C)C(C)(C)C)c3)cc2C#N)c1 | 12.6% | 
 | Cc1ccc(C)c(Nc2nc(C)c(-c3ccccc3)cc2C#N)c1 | 51% | 
 | Cc1cc(C)cc(Nc2nc(-c3ccccc3)ccc2C#N)c1 | 3.7% | 
-7.8% | Cc1cc(C)cc(Nc2ncc(-c3ccccc3)nc2C#N)c1 |  | 
 | Cc1cc(C)cc(Nc2nc(C)c(-c3cccc(Cl)c3)cc2C#N)c1 | 49.2% | 
-66% | COc1cc(Nc2ncc(-c3ccccc3)nc2C#N)cc(OC)c1 |  | 
-9.5% | Cc1cc(N)cc(Nc2nc3ccccc3cc2C#N)c1 |  | 
 | Cc1cc(C)cc(Nc2ncc(-c3cc(Cl)cc(Cl)c3)cc2C#N)c1 | 2.9% | 
-20.3% | Cc1cc(Nc2ncc(-c3ccccc3)cc2C#N)ccn1 |  | 
-45.4% | Cc1cc(C)cc(Oc2ncc(-c3ccccc3)cc2C#N)c1 |  | 
 | Cc1cc(C)cc(N(C)c2nc(C)c(-c3ccccc3)cc2C#N)c1 | 21.9% | 
 | Cc1ccnc(Nc2nccc(-c3ccccc3)c2C#N)c1 | 35.4% | 

Activity [1] | SMILES | inhibition (MCF7 [2]) | further results
 | CC(C)(C)[Si](C)(C)OCc1ccnc(Nc2ncc(-c3ccccc3)cc2C#N)c1 | 43.3% | 
 | Cc1cc(Nc2nc(C)c(-c3ccccc3)cc2C#N)cc(C)c1C | 37.2% | 
 | Cc1cncc(Nc2ncc(-c3ccccc3)cc2C#N)n1 | 13.2% | 
 | Cc1nc(Nc2cccc(I)c2)c(C#N)cc1-c1ccccc1 | 51.8% | Activity (A549 [7]): 26.6%
 | N#Cc1cc(-c2ccccc2)cnc1Nc1ccccn1 | 25.5% | 
-33.9% | Cc1cc(C)cc(Cc2ncc(-c3ccccc3)cc2C#N)c1 |  | 
 | Cc1cc(Nc2nc(C)c(-c3ccccc3)cc2C#N)cc(C)c1Br | 25.7% | 
-13.8% | Cc1cccc(Nc2ncc(-c3ccccc3)cc2C#N)n1 |  | 
-4.5% | COc1ccnc(Nc2nccc(-c3ccccc3)c2C#N)c1 |  | 
 | Cc1cncc(Nc2ncc(-c3ccccc3)cc2C#N)c1 | 25.3% | 
 | Cc1cc(C)cc(Nc2ncc(-c3cccc(Cl)c3)cc2C#N)c1 | 18.2% | 
-23.6% | N#Cc1cc(-c2ccccc2)cnc1Nc1cc(C2CC2)ccn1 |  | 
-33.9% | Cc1cc(Nc2ncc(-c3ccccc3)cc2C#N)nc(C)n1 |  | 
-29.6% | Cc1ccc(-c2cnc(Nc3cc(C)cc(C)c3)c(C#N)c2)cc1 |  | 
 | Cc1nc(Nc2cc(Br)cc(Br)c2)c(C#N)cc1-c1ccccc1 | 7.7% | 
 | Cc1nc(Nc2cccc(C(C)C)c2)c(C#N)cc1-c1ccccc1 | 55.2% | solubility [3]: 0.9 µM (≈ 0.295 µg/mL)
-32.3% | Cc1cc(Nc2ncc(-c3ccccc3)cc2C#N)cc(C)c1C |  | 
 | Cc1cc(Br)cc(Nc2nc(C)c(-c3ccccc3)cc2C#N)c1 | 58.4% | Activity (A549 [7]): 35.3%
 | Cc1nc(Nc2cccc(CO)c2)c(C#N)cc1-c1ccccc1 | 16.7% | 
 | CCc1ccnc(Nc2ncc(-c3ccccc3)cc2C#N)c1 | 42.3% | 
-6.3% | Cc1cc(C)cc(Nc2nc(C)c(C(C)C)cc2C#N)c1 |  | 
 | Cc1cc(C)cc(Nc2nc3ccccc3cc2C#N)c1 | 21.2% | 

Activity [1] | SMILES | inhibition (MCF7 [2]) | further results
 | N#Cc1cc(-c2ccccc2)cnc1Nc1cnccn1 | 28.3% | 
-4.9% | Cc1cc(C)cc(Nc2ncc(-c3ccc(Cl)cc3)cc2C#N)c1 |  | 
-42.7% | Cc1cc(C)cc(Nc2nc3ncccc3cc2C#N)c1 |  | 
 | Cc1cc(C)cc(Nc2nccc(-c3ccccc3)c2C#N)c1 | 39% | 
 | Cc1nc(C)nc(Nc2ncc(-c3ccccc3)cc2C#N)n1 | 9.6% | 
-42.8% | Cc1cc(C)cc(Nc2ncc(-c3ccncc3)cc2C#N)c1 |  | 
 | COc1ccnc(Nc2ncc(-c3ccccc3)cc2C#N)c1 | 39.7% | 
-0.1% | CCOC(=O)c1ccnc(Nc2ncc(-c3ccccc3)cc2C#N)c1 |  | 
-1.5% | COc1ccc(-c2cnc(Nc3cc(C)cc(C)c3)c(C#N)c2)cc1 |  | 
 | Cc1cccc(Nc2nc(C)c(-c3ccccc3)cc2C#N)c1 | 40.9% | 
-131% | N#Cc1cc(-c2ccccc2)cnc1Nc1ccc(Cl)nn1 |  | 
 | Cc1cc(C)cc(Nc2ncc(-c3cc(C)cc(C)c3)cc2C#N)c1 | 25.1% | 
 | Cc1nc(Nc2cc(Cl)cc(Cl)c2)c(C#N)cc1-c1ccccc1 | 15.7% | 
-11.8% | CCCc1nc(Nc2cc(C)cc(C)c2)c(C#N)cc1-c1ccccc1 |  | 
-31.8% | N#Cc1c(-c2ccccc2)ccnc1Nc1cc(CO)ccn1 |  | Activity [18]: -4.65%
 | Cc1cc(C)cc(Nc2ncc(-c3ccccc3)cc2C#N)c1 | 38.4% | solubility [3]: 4 µM (≈ 1.2 µg/mL)
-18.1% | Cc1cc(C)cc(Nc2nc(C)c(-c3ccccc3)cc2C(N)=O)c1 |  | 
 | Cc1cc(C)nc(Nc2ncc(-c3ccccc3)cc2C#N)n1 | 11.2% | 
-78.1% | N#Cc1c(-c2ccccc2)ccnc1Nc1ccccn1 |  | 
 | Cc1cc(C)cc(Nc2ncc(-c3ccccc3Cl)cc2C#N)c1 | 32.9% | 
